Bioassay records from PubChem BioAssay.
H9c2 TAG inh – inhibitors of triacylglycerol accumulation, primary screen, cell-based, uHTS, fluorescence, H9c2. inhibition, % at 12.5 µM. H9c2 cells, Nile Red lipid (TAG) fluorescence; cells loaded with 200 µM oleic acid. actives 0.66% (n = 230,000);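 active = pattern-corrected inhibition of lipid staining of at least 50% with the nuclear-stain viability signal not falling by more than 50%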
B2AR ag – beta2AR agonists driving receptor internalization, primary screen, cell-based, FAP fluorogen, flow cytometry; Beta-2 adrenergic receptor (Homo sapiens), P07550; AID 504454, 2011; response, % (concentration not given with the values); Am2.2-beta2AR cells; actives 0.43% (n = 340,000);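 active = response above a set limit, near 3 SD of response in nonfluorescent compounds, cut at about 42% in these data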
NTR1 ag – agonists of human NTR1, primary screen, imaging, U2OS cells, beta-arrestin-GFP, high content; NTR1-U2OS beta-arrestin-GFP spot imaging, agonist mode; activation, % at 20 µM; actives 0.17% (n = 330,000); AID 493036, 2011;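 active = activation at or above 40% of the spot to cytoplasm intensity ratio, with at least 20 cells analyzed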
GRK2 inh – compounds blocking aptamer binding on GRK2 – biochemical, human GRK2, bead flow cytometry, HTS, primary screen; actives 0.59% (n = 330,000); AID 488847, 2010; FAM-aptamer displacement from GRK2; inhibition of aptamer binding, % at 10 µM; Beta-adrenergic receptor kinase 1 (Homo sapiens), P25098;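 active = inhibition of aptamer binding above 40%, roughly 3 SD of noise, on plates passing a quality check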;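 note: median bead fluorescence of bound FAM aptamer so fluorescent compounds give negative values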
Arr AP2 block – inhibitors of beta-arrestin/AP2 binding, primary screen, biochemical, GPCR trafficking, flow cytometry; FITC-arrestin peptide / GST-AP2 beads; AP2 beta2 appendage carries R879A mutation; inhibition, % at 10 µM; actives 0.31% (n = 340,000);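 active = inhibition above a set limit, near 3 SD of compounds lacking own fluorescence, cut at about 54% in these data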
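System: GST-AP2 R879A glutathione beads. Medium: PBS with 0.05% Tween 20 and 0.1% BSA. Also added: FITC-arrestin peptide, 50 nM. Incubation: 12 min plus 1 h, RT. Measured by: high-throughput flow cytometry of beads, ex 488, em 535 nm. Evaluation: percent drop in bead-associated FITC signal.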
Lipid droplet – inhibitors of hepatocyte lipid droplet formation, primary screen, imaging, high-throughput imaging, BODIPY stain; AML12 mouse hepatocytes, oleate lipid droplets; inhibition, % at 6.5 µM; actives 0.4% (n = 240,000);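 active = lipid droplet intensity inhibited by at least 50%, with more than 500 cells counted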
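Technique: fluorescence imaging, 20x objective, two fields per well / Assay system: AML12 hepatocytes (mouse) / Measure: % inhibition of lipid droplet signal / Doses: 6.5 µM single-point dosing / Incubation: overnight exposure / Reagent: 100 µM oleic acid challenge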
NTR1 ag conf – NTR1 agonists, single-dose retest, confirmation, imaging, U2OS cells, beta-arrestin-GFP, single concentration | shares compounds with NTR1 ag | NTR1-U2OS beta-arrestin-GFP translocation imaging | activation, % at 20 µM | actives 38% (n = 480) | AID 504550, 2011;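 active = mean activation at 20 µM of at least 40%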
A number is an active result; - = inactive; . = no result shown. Most compounds without a hit are left out; they make up all but 2% or so of the library.

SMILES	H9c2 TAG inh	B2AR ag	NTR1 ag	GRK2 inh	Arr AP2 block	Lipid droplet	NTR1 ag conf
CCc1cc(CNC(=O)C2CCC(=O)N(CCc3cccc(F)c3)C2)on1 (configuration not stated)	-	-	-	.	-	-	.
O=C(NCCc1ccccc1)C(c1cccs1)N(C(=O)CCl)c1ccc(Cl)cc1 (configuration not stated)	.	-	70	-	-	-	61
CC(=O)c1cccc(Nc2nc(-c3sc(C)nc3C)cs2)c1	-	-	54	-	-	-	-
CC(=O)Nc1ccc(S(=O)(=O)Nc2nc3ccccc3nc2Nc2cccc(S(N)(=O)=O)c2)cc1	-	-	-	-	-	.	.
CC(=O)Nc1ccc(SCC(=O)NC(=O)c2ccc(S(=O)(=O)N(C)C)cc2)cc1	-	-	-	-	-	.	.
CCN(C(=O)COC(=O)CCOc1cc(C)ccc1C)c1c(N)n(Cc2ccccc2)c(=O)[nH]c1=O	-	-	.	.	-	.	.
COc1ccc(N2C(=O)C3CCCCC3C2=O)cc1NC(=O)c1ccccc1 (configuration not stated)	-	-	-	-	-	-	.
Cc1ccc(NC(=O)CN2C(=O)N/C(=C/c3cc(C)n(-c4ccc(C(=O)O)cc4)c3C)C2=O)cc1	.	-	.	.	-	-	.
CCOc1ccc(-c2[nH]ncc2-c2ccc(Cl)cc2)c(O)c1	.	-	55	-	-	-	-
CC(C)(C)CC(=O)Nc1ccc(-c2cn3cccnc3n2)cc1	.	-	-	-	-	-	.
COc1cc(/C=N/Nc2nc(-c3ccc(S(=O)(=O)N(C)C)cc3)cs2)ccc1O	-	-	70	-	-	-	79
Cc1cc(/C=C2/C(=N)N3C(c4ccccc4)=CSC3=NC2=O)c(C)n1-c1ccc(Cl)cc1	-	-	.	.	-	.	.
C=C(C)COc1ccc(-c2[nH]ncc2-c2ccc(Br)cc2)c(O)c1	.	-	41	-	-	-	-
CN(Cc1ccccc1)C(=O)c1[nH]cnc1C(=O)N[C@@H](Cc1ccccc1)C(=O)OCc1ccccc1	-	-	42	-	-	-	-
CCc1ccc(-c2n[nH]nc2C2=CC(=O)C[C@H](c3ccc(F)cc3)C2)cc1	-	.	.	.	.	.	.
O=C1C(Cl)=C(N2CCCCCC2)C(=O)N1c1ccc(Cl)cc1	.	-	-	-	-	-	.
Cc1ccc(OCC(=O)NNc2c3ccccc3nc3ccccc23)cc1	-	-	47	-	-	-	-
CC(C)(C)OC(=O)NCCCCCNC(=O)c1[nH]cnc1C(=O)N[C@@H](Cc1ccccc1)C(=O)OCc1ccccc1	-	-	53	-	-	-	-
N=c1c(C(=O)NCc2ccc(F)cc2)cc2c(=O)n3ccccc3nc2n1Cc1ccco1	-	-	41	-	-	-	-
CCCCOc1ccc(NC(=O)CSc2cccc3cccnc23)cc1	-	-	-	-	-	-	.
CC(C)(C)OC(=O)[C@H](Cc1ccccc1)NC(=O)c1nc[nH]c1C(=O)NC1CCN(C(=O)OC(C)(C)C)CC1	.	-	45	.	-	-	-
COc1ccc(C(=O)N2CCCC(CCC(=O)NCc3ccccc3F)C2)c(OC)n1 (configuration not stated)	.	-	-	-	-	-	.
Cn1c(N)c(C(=O)COC(=O)c2cc(C3CC3)nc3ccccc23)c(=O)n(Cc2ccccc2)c1=O	-	-	40	-	-	-	-
O=C1Nc2ccccc2C12NCCc1c2[nH]c2ccccc12 (configuration not stated)	.	-	-	-	-	-	.
